# Source: ChEMBL document CHEMBL4715802, “Novel Irreversible Agonists Acting at the A Adenosine Receptor” (J Med Chem, 2016)
# Activity calls are given as the source filed them. No cut-off for these calls is given here.
# Biological target: T1, Adenosine receptor A1 (Homo sapiens) (UniProt P30542)
# T1 sequence (whole entry): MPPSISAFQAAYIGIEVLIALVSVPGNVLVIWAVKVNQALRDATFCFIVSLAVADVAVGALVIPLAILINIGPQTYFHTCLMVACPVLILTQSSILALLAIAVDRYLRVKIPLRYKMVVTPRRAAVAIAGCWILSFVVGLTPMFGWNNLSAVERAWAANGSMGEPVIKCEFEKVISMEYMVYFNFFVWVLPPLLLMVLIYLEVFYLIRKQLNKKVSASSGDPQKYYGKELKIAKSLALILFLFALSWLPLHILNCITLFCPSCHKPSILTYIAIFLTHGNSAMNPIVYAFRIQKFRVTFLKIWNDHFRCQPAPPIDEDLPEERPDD
# Test: Binding affinity to human adenosine A1 receptor expressed in Flp-In-CHO cell membranes assessed as [3H]DPCPX binding level at 10 uM incubated for 1 hr followed by washing by liquid scintillation counting based equilibrium radioligand binding assay
# Conditions: Cell membrane, filed as agonist
# Method in brief: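 Membranes from A1AR-FlpInCHO cells were pre-incubated with 10 µM ligand in PBS with 1 unit ADA for 1 h at 37°C. They were then washed 3× with PBS, with 1 h at 37°C between washes, and resuspended in HME buffer. [3H]DPCPX at 0.1–12 nM was bound for 1 h at 37°C, filtered and β-counted. Nonspecific binding was defined with 1 µM SLV320. Results are expressed as % of buffer-pretreated Bmax, from three experiments in duplicate.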
row,SMILES,Activity [%]
1,OC[C@H]1O[C@@H](n2cnc3c(Nc4ccc(CNC(=S)Nc5ccc(N=C=S)cc5)cc4)ncnc32)[C@H](O)[C@@H]1O,8
2,CCCn1c(=O)c2nc(C3CCCC3)[nH]c2n(CCCOC(=O)c2ccc(S(=O)(=O)F)cc2)c1=O,2

# Biological target: T1, Adenosine receptor A1 (Homo sapiens)
# Test: Binding affinity to human adenosine A1 receptor expressed in Sf9 cells assessed protein melting temperature at 10 uM incubated for 30 mins by Thermo-fluor assay
# Format: cell membranes
# Conditions: Cell membrane, filed as agonist
# Method in brief: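 Human A1AR was purified from Sf9 cells in LMNG/CHS. 0.2 µg receptor was incubated with 10 µM compound for 20 h at 4°C in HEPES pH 7.5 buffer with ADA. CPM dye at 10 µM final was added for 30 min at rt. The sample was heated from 4 to 80°C in 3° steps, holding 90 s each, and fluorescence was read at 380/470 nm to derive Tm. Three experiments in duplicate.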
row,SMILES,Tm [°C]
1,OC[C@H]1O[C@@H](n2cnc3c(Nc4ccc(CNC(=S)Nc5ccc(N=C=S)cc5)cc4)ncnc32)[C@H](O)[C@@H]1O,46.6

# System: Flp-In-CHO
# Test: Stimulation of ERK1/2 phosphorylation in Flp-In-CHO cells incubated for 5 mins
# Format: cell-based
# Conditions: Cricetulus griseus
# Method in brief: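 A1AR-FlpInCHO cells were seeded at 4×10^4/well and serum-starved for about 18 h. Cells were stimulated with agonist for 5 min at 37°C, then lysed, and pERK1/2 was detected by SureFire. […] Curves were fitted for pEC50 and Emax. Three experiments in duplicate.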
row,SMILES,Activity
1,OC[C@H]1O[C@@H](n2cnc3c(Nc4ccc(CNC(=S)Nc5ccc(N=C=S)cc5)cc4)ncnc32)[C@H](O)[C@@H]1O,inactive

# Biological target: T2, Adenosine receptor A1 (Homo sapiens, UniProt P30542)
# T2 sequence (P30542 whole entry): T1 sequence (whole entry)
# Test: Irreversible agonist activity at human adenosine A1 receptor expressed in Flp-In-CHO cells assessed as stimulation of ERK1/2 phosphorylation incubated for 5 mins
# Format: cell-based
# Conditions: not given
row,SMILES,EC50 [nM]
1,OC[C@H]1O[C@@H](n2cnc3c(Nc4ccc(CNC(=S)Nc5ccc(N=C=S)cc5)cc4)ncnc32)[C@H](O)[C@@H]1O,1.58

# Biological target: Adenosine receptor A2a (Homo sapiens, UniProt P29274)
# Sequence (P29274 whole entry): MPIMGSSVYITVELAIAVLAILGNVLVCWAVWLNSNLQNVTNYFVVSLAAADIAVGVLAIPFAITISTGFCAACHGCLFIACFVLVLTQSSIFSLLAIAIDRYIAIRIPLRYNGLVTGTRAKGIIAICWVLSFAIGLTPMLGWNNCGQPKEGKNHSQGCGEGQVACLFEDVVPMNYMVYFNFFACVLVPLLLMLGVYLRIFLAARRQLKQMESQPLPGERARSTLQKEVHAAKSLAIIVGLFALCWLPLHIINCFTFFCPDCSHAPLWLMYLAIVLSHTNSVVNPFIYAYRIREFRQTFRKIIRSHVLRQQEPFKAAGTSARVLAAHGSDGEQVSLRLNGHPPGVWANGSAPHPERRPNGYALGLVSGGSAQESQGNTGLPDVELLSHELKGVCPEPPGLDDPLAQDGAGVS
# Test: Irreversible agonist activity at human adenosine A2A receptor expressed in Flp-In-CHO cells assessed as effect on forskolin-induced cAMP accumulation incubated for 30 mins by LANCE cAMP detection assay
# Format: functional, cell-based
# Conditions: not given
row,SMILES,EC50 [nM]
1,OC[C@H]1O[C@@H](n2cnc3c(Nc4ccc(CNC(=S)Nc5ccc(N=C=S)cc5)cc4)ncnc32)[C@H](O)[C@@H]1O,67.6

# Biological target: T1, Adenosine receptor A1 (Homo sapiens)
# Test: Binding affinity to human adenosine A1 receptor expressed in Flp-In-CHO cell membranes assessed as basal [35S]GTP-gamma-S incorporation level at 10 uM incubated for 40 mins followed by washing by liquid scintillation counting
# Conditions: Cell membrane
# Method in brief: (§1)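 Membranes were pretreated with 10 µM ligand and washed as for the [3H]DPCPX assay. […] 300 pM [35S]GTPγS was then added for 40 min at 20°C, followed by filtration and counting. Values are normalised to NECA-stimulated vehicle-pretreated membranes.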
row,SMILES,Activity [%]
1,OC[C@H]1O[C@@H](n2cnc3c(Nc4ccc(CNC(=S)Nc5ccc(N=C=S)cc5)cc4)ncnc32)[C@H](O)[C@@H]1O,124

# Same assay, conditions: Cell membrane, filed as agonist
row,SMILES,Activity [%]
1,CCCn1c(=O)c2nc(C3CCCC3)[nH]c2n(CCCOC(=O)c2ccc(S(=O)(=O)F)cc2)c1=O,37

# Biological target: T1, Adenosine receptor A1 (Homo sapiens)
# Test: Irreversible agonist activity at human adenosine A1 receptor expressed in Flp-In-CHO cells assessed as induction of positive change of cellular impedance at 1 uM incubated for 2 hrs by xCELLigence real-time cell analysis
# Format: cell-based
# Conditions: filed as agonist
# Method in brief: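 A1AR-FlpInCHO cells were serum-starved for about 18 h and equilibrated for at least 1 h at 37°C. 1 µM agonist or vehicle was added and impedance was recorded at 15 s intervals. […] Three experiments in duplicate.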
row,SMILES,Activity
1,OC[C@H]1O[C@@H](n2cnc3c(Nc4ccc(CNC(=S)Nc5ccc(N=C=S)cc5)cc4)ncnc32)[C@H](O)[C@@H]1O,Active

# Biological target: T1, Adenosine receptor A1 (Homo sapiens)
# Test: Irreversible agonist activity at human adenosine A1 receptor expressed in Flp-In-CHO cells assessed as induction of positive change of cellular impedance at 1 uM incubated for 1.5 hrs followed by addition of 1 uM A1AR selective antagonist SLV320 by xCELLigence real-time cell analysis
# Format: cell-based
# Conditions: filed as agonist
# Method in brief: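 A1AR-FlpInCHO cells were seeded at 4×10^4/well, serum-starved for about 18 h, and equilibrated in the impedance reader for at least 1 h at 37°C. Cells were exposed to 1 µM agonist and impedance was recorded every 15 s. After about 1.5–1.7 h, 1 µM SLV320 was added and recording continued. […] Three experiments in duplicate.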
row,SMILES,Activity
1,OC[C@H]1O[C@@H](n2cnc3c(Nc4ccc(CNC(=S)Nc5ccc(N=C=S)cc5)cc4)ncnc32)[C@H](O)[C@@H]1O,Active

# Biological target: T3, Adenosine receptor A3 (Homo sapiens, UniProt P0DMS8)
# T3 sequence (P0DMS8 whole entry): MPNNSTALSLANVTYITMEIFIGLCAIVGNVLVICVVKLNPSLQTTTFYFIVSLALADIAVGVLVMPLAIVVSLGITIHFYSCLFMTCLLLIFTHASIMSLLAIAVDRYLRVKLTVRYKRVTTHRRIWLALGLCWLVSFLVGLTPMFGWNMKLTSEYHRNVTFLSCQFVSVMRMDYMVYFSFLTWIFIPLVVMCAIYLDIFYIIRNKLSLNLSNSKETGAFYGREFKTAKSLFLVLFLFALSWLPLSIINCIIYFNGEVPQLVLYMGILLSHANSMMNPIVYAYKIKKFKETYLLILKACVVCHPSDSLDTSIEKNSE
# Test: Irreversible agonist activity at human adenosine A3 receptor expressed in Flp-In-CHO cells assessed as effect on forskolin-induced cAMP accumulation incubated for 30 mins by LANCE cAMP detection assay
# Format: functional, cell-based
# Conditions: not given
# Method in brief: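 For Gi/o-coupled A1 or A3 FlpInCHO cells, cells were preincubated for 30 min at 37°C in stimulation buffer containing 10 µM rolipram. Agonist (10 pM–10 µM) was then added with 3 µM forskolin for 30 min at 37°C. The reaction was stopped with ethanol, cells were lysed, and cAMP was read by LANCE TR-FRET. […] Three to four experiments in duplicate.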
row,SMILES,EC50 [nM]
1,OC[C@H]1O[C@@H](n2cnc3c(Nc4ccc(CNC(=S)Nc5ccc(N=C=S)cc5)cc4)ncnc32)[C@H](O)[C@@H]1O,44.7

# Biological target: T4, Adenosine receptor A2b (Homo sapiens, UniProt P29275)
# T4 sequence (P29275 whole entry): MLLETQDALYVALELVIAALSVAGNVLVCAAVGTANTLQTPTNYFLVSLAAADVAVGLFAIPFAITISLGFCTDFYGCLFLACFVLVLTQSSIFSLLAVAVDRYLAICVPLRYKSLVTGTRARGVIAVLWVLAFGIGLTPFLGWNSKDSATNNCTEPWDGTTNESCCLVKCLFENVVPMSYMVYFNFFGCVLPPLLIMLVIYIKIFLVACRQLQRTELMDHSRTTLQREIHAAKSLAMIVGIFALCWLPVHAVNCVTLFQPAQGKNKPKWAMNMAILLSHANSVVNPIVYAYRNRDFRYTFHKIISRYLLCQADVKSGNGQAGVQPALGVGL
# Test: Irreversible agonist activity at human adenosine A2B receptor expressed in Flp-In-CHO cells assessed as effect on forskolin-induced cAMP accumulation incubated for 30 mins by LANCE cAMP detection assay
# Format: functional, cell-based
# Conditions: not given
# Method in brief: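 A2BAR-FlpInCHO cells in stimulation buffer with rolipram were exposed to agonist with no preincubation, then stopped with ethanol, lysed, and cAMP was detected by LANCE. Three to four experiments in duplicate.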
row,SMILES,EC50 [nM]
1,OC[C@H]1O[C@@H](n2cnc3c(Nc4ccc(CNC(=S)Nc5ccc(N=C=S)cc5)cc4)ncnc32)[C@H](O)[C@@H]1O,224

# System: Flp-In-CHO
# Test: Effect on forskolin-induced cAMP accumulation in Flp-In-CHO cells incubated for 30 mins by LANCE cAMP detection assay
# Format: functional, cell-based
# Conditions: Cricetulus griseus
row,SMILES,Activity
1,OC[C@H]1O[C@@H](n2cnc3c(Nc4ccc(CNC(=S)Nc5ccc(N=C=S)cc5)cc4)ncnc32)[C@H](O)[C@@H]1O,inactive

# Biological target: T1, Adenosine receptor A1 (Homo sapiens)
# Test: Binding affinity to human adenosine A1 receptor expressed in NECA-pre-treated Flp-In-CHO cell membranes assessed as [35S]GTP-gamma-S incorporation level at 10 uM incubated for 40 mins followed by washing by liquid scintillation counting
# Conditions: Cell membrane, filed as agonist
# Method in brief: as §1
row,SMILES,Activity
1,OC[C@H]1O[C@@H](n2cnc3c(Nc4ccc(CNC(=S)Nc5ccc(N=C=S)cc5)cc4)ncnc32)[C@H](O)[C@@H]1O,Active
2,CCCn1c(=O)c2nc(C3CCCC3)[nH]c2n(CCCOC(=O)c2ccc(S(=O)(=O)F)cc2)c1=O,32%

# Biological target: T2, Adenosine receptor A1
# Test: Irreversible agonist activity at human adenosine A1 receptor expressed in Flp-In-CHO cells assessed as effect on forskolin-induced cAMP accumulation incubated for 30 mins by LANCE cAMP detection assay
# Format: functional, cell-based
# Conditions: not given
# Method in brief: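 For Gi/o-coupled A1 or A3 FlpInCHO cells, cells were preincubated for 30 min at 37°C in stimulation buffer containing 10 µM rolipram. Agonist (10 pM–10 µM) was then added with 3 µM forskolin for 30 min at 37°C. The reaction was stopped with ethanol, cells were lysed, and cAMP was read by LANCE TR-FRET. Three to four experiments in duplicate.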
row,SMILES,EC50 [nM]
1,OC[C@H]1O[C@@H](n2cnc3c(Nc4ccc(CNC(=S)Nc5ccc(N=C=S)cc5)cc4)ncnc32)[C@H](O)[C@@H]1O,55
